sdo1 growth: compounds rescuing growth of sdo1-depleted yeast, bone marrow failure model; S. cerevisiae sdo1-depleted JHY4D growth rescue, OD600 30 h; stronger effect = higher value; pdr5 snq2 efflux-pump mutant strain; hit rate 0.21% among 140,000; z-score at 10 µM; AID 817;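 active means z-score above 3 at both the 24 hr and the 30 hr optical density reads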;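 further: z-score against mean and SD of all compound wells on the same plate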
TNF death inh: blocks TNF-alpha induced death of Jurkat FADD-/- cells; Jurkat FADD-/- TNF necroptosis rescue, ATP luminescence, 24 h; 0 = TNF only, 100 = no-TNF cells; activation (protection from cell death), % at 10 µM; hit rate 0.068% among 220,000; AID 463075;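 active means activation, meaning protection from cell death, of at least 50% relative to plate controls; inactive means activation below 50%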;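 further: necroptosis triggered by 40 ng/mL TNF-alpha added together with compound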
TNAP inh hi DEA: inhibitors of human TNAP at high phosphate acceptor concentration. P05186. purified TNAP, CDP-star luminescence, 1 M DEA. inhibition, % at 20 µM. hit rate 0.03% among 200,000. AID 1135;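 active means over 50% inhibition of tissue-nonspecific alkaline phosphatase at 20 µM in the single-dose screen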;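 further: plate controls were DMSO wells for no effect and EDTA-quenched wells as full inhibition for full effect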
Target sequence (P05186 whole entry, looked up): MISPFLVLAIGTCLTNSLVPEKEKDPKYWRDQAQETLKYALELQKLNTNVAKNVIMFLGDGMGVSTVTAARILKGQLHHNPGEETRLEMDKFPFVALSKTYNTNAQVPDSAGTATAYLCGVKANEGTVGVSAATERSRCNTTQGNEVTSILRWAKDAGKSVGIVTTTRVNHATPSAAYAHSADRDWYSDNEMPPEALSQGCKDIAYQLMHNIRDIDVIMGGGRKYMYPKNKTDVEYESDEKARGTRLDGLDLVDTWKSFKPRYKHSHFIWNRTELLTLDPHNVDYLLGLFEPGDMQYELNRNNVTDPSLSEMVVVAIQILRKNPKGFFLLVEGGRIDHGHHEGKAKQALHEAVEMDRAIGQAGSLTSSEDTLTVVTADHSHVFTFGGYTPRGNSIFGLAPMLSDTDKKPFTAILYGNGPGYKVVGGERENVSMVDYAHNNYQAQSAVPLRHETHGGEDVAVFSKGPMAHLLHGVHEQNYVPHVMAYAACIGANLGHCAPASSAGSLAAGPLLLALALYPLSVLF
L929 necroptosis: blocks zVAD induced death of L929 cells | AID 1377 | viability rescue, % at 10 µM | L929 zVAD necroptosis rescue, ATP luminescence, 24 h; with zVAD 60 µM | hit rate 0.38% among 220,000;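 active means activation, scaled between plate controls, above about 75%, limit read from the data; inactive means activation under that limit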;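 further: 0% = zVAD with DMSO and 100% = DMSO alone without zVAD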
TNAP act hiacc: TNAP (human) activation, high acceptor; P05186; purified TNAP, CDP-star luminescence, 1 M DEA, 30 min; stronger effect = higher value; 0 = EDTA background, 1 = DMSO-only activity; activation factor at 20 µM; 200,000 tested, under 10 active; AID 1136;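 active means activation factor at least 2 at 20 µM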
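Control set: EDTA negative control, DMSO positive control / Assay system: human TNAP / Quantity: TNAP 1/800 final / Evaluation: TNAP activation factor scaled between EDTA and DMSO control wells / Measured by: luminescent substrate turnover signal / Compound dosing: one dose, 20 µM / Times: 30 min enzyme reaction at room temperature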
TNAP inh no acc: blocks human TNAP activity with no phosphate acceptor present | purified TNAP, CDP-star luminescence, 30 min | inhibition, % at 20 µM | hit rate 0.26% among 200,000 | AID 1012;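 active means tissue-nonspecific alkaline phosphatase inhibition above about 50% at 20 µM in the single-dose screen, limit read from the data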;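 further: 0% = DMSO negative control and 100% = EDTA positive control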
zVAD death conf: confirmed blocker of zVAD induced death in L929 cells. shares compounds with L929 necroptosis. L929 zVAD-induced necroptosis rescue, ATP luminescence, 24 h. activation (protection from necroptosis), % at 10 µM. hit rate 16% among 760;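 active means mean protection from necroptosis of at least 50% over duplicate tests; inactive means mean protection below 50%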;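 further: 0% = cells with zVAD alone and 100% = vehicle cells without zVAD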
* = called active by the depositor; . = no result shown; [ ] = dose if it differs, or a comment. Rows were chosen to be rich in hits. Some 0.81% of all compounds tested hit in one or more screens of this group.

SMILES | sdo1 growth | TNF death inh | TNAP inh hi DEA | L929 necroptosis | TNAP act hiacc | TNAP inh no acc | zVAD death conf
COc1ccc(NC(=O)c2ccc(-c3nn(C)c(=O)c4ccccc34)cc2)cc1 | . | 0 | -6 | 15 | 1.1 | -7 | .
COC(C(=O)Nc1ccc(S(=O)(=O)Nc2ccc(F)cc2)cc1)c1ccccc1 (stereo unspecified) | -0.57 | 24 | 0 | 2 | 1 | -5 | .
O=CNC1CCCc2c1[nH]c1ccc(Cl)cc21 (stereo unspecified) | -0.41 | -3 | -4 | 1 | 1 | -6 | .
Cc1cc(C(=O)OCC(=O)N2CCN(C(=O)c3ccco3)CC2)c(C)n1-c1ccc(F)cc1 | -0.46 | -2 | -8 | 87* | 1.1 | -8 | 35
CC1CN(S(=O)(=O)c2ccc(C(=O)Nc3ccc(S(=O)(=O)Nc4nccs4)cc3)cc2)CC(C)O1 (stereo unspecified) | 1.2 | 2 | 4 | 1 | 1 | 2 | .
Cc1nnc(Sc2cc(C(=O)NC3CC3)c3ccccc3n2)s1 | . | 4 | . | 42 | . | . | .
COc1ccc(-n2cnc3cc([N+](=O)[O-])ccc32)cc1 | . | 2 | -2 | 79* | 1 | -2 | 1
Cc1nc(C(F)(F)F)c(C(=O)N/N=C(\N)c2cccnc2)s1 | . | 0 | -3 | 6 | 1 | -7 | .
CC(=O)/C=C(\C)Nc1ccc(-c2cnc(-c3ccccc3)o2)cc1 | 0.41 | -4 | 0 | 96* | 1 | 2 | 22
O=C(C1=NNCC1c1ccc(Cl)cc1)C1CO1 (stereo unspecified) | 0.24 | 57* | -2 | 89* | 1 | -17 | 94*
COc1ccc(-c2cnnc(N/N=C/c3ccc(O)cc3)n2)cc1 | . | 3 | -1 | 1 | 1 | -10 | .
CC(C)(C)c1ccc(/C=N/N2CCN(c3ccccn3)CC2)cc1 | . | 10 | . | 82* | . | . | 31
CCOc1cccc(/C=N/NC(=S)Nc2ccccc2[N+](=O)[O-])c1O | . | -5 | 14 | 5 | 0.9 | -99 | .
CCn1cnc2cc(NS(=O)(=O)c3ccc(C)cc3)ccc21 | 0.57 | 2 | 3 | 0 | 1 | 10 | .
O=C(NCCCN1CCOCC1)c1ccccc1NS(=O)(=O)c1cc([N+](=O)[O-])ccc1Cl | 2.6 | -2 | -1 | -1 | 1 | -16 | .
O=C(CN1CCN(c2ccccc2F)CC1)NC(=O)NCc1ccccc1 | . | 0 | -4 | 3 | 1 | -12 | .
C(=N\Nc1nc2ccccc2[nH]1)/c1c[nH]c2ccccc12 | 1 | 34 | -2 | 80* | 1 | -49 | 35
N#Cc1c(NC(=O)CSc2nnc(-c3ccccc3O)n2-c2ccccc2)sc2c1CCCC2 | -1.4 | 1 | -2 | 0 | 1 | -2 | .
COc1ccccc1N1CCN(C(c2cccs2)C(C)NC(=O)c2ccncc2)CC1 (stereo unspecified) | . | 2 | . | 0 | . | . | .
COc1ccc2oc(C(=O)OCC(=O)NCCN3C(=O)CSC3=O)c(C)c2c1 | 1.2 | 0 | -2 | 1 | 1 | -19 | .
CC(C)c1ccc(-n2cnn(-c3ncccc3[N+](=O)[O-])c2=O)cc1 | . | 2 | 1 | 78* | 1 | -3 | 1
O=C(Oc1ccc(-c2cnc3ccccc3n2)cc1)c1ccc(Cl)c([N+](=O)[O-])c1 | -0.31 | 0 | 0 | 87* | 1 | -3 | 2
COc1cc(C(=O)OC2CC3CCC2(C)C3(C)C)ccc1OC(C)=O (stereo unspecified) | . | 0 | -4 | 1 | 1 | -3 | .
O=C(Oc1ccc(-c2cnc3ccccc3n2)cc1)c1cccc([N+](=O)[O-])c1 | 0.48 | -4 | 1 | 94* | 1 | -15 | 2
CCCS(=O)(=O)c1ccc(COC(=O)c2ccc(NC(C)=O)cc2)cc1 | . | 2 | -6 | 79* | 1.1 | -6 | 0
SMILES | sdo1 growth | TNF death inh | TNAP inh hi DEA | L929 necroptosis | TNAP act hiacc | TNAP inh no acc | zVAD death conf
Nc1c(C(=O)OCC2CCCO2)c2nc3ccccc3nc2n1-c1ccc2c(c1)OCCO2 (stereo unspecified) | -1.3 | -7 | -4 | 93* | 1 | -3 | 2
Nc1nonc1-n1nnc(C(=O)N/N=C/c2ccc(Br)cc2)c1CSC1=NCCS1 | -1.8 | -7 | -1 | 78* | 1 | 8 | 2
c1ccc(Nc2nc3ccccc3[nH]2)nc1 | 0.8 | 0 | -3 | 75* | 1 | -8 | 8
CNS(=O)(=O)c1ccc2nc(NC(=O)/C=C/c3ccco3)sc2c1 | . | 0 | -2 | 76* | 1 | -14 | 2
O=c1[nH]c2ccccc2nc1-c1ccc(Cl)cc1 | . | 1 | . | 76* | . | . | 2
CC(=O)c1cnc2cc(-c3ccc(C)cc3)nn2c1C | -0.66 | -2 | -4 | 1 | 1 | -8 | .
O=C1Nc2cccnc2Sc2ccccc21 | -0.1 | -1 | -2 | 0 | 1 | -6 | .
CCN(CC)S(=O)(=O)c1ccc(C(=O)N(c2ccccc2)C2C=CS(=O)(=O)C2)cc1 (stereo unspecified) | . | 1 | -1 | 0 | 1 | -10 | .
S=c1[nH]nc(-c2ccncc2)n1/N=C/C=C/c1ccccc1 | . | 2 | . | 1 | . | . | .
Cc1ccc(NC(=O)COC(=O)c2ccc3c(c2)NC(=O)C2CCCN32)cc1 (stereo unspecified) | 0.55 | -2 | 2 | 83* | 1 | -8 | 48
CC(C)(C)NC(=O)Cn1nnc(-c2ccc(Cl)cc2)n1 | -0.09 | 0 | -4 | 84* | 1 | -7 | 2
Cc1cc(C)cc(-c2nnc(SCC(=O)N3CCN(C(=O)c4ccco4)CC3)o2)c1 | -0.72 | -7 | -10 | 85* | 1.1 | -15 | 24
COc1ccc(NC(=O)Nc2cccc(C(F)(F)F)c2)cn1 | . | 4 | 0 | 77* | 1 | -4 | 4
CCN(c1ccccc1)S(=O)(=O)c1ccc(Oc2ccc(-n3ccnc3)cc2)nc1 | -1.1[7 µM] | 1 | . | 87* | . | . | 1
C=CCn1c(SCc2ccc(C(=O)Nc3nccs3)cc2)nnc1-c1ccc(C)c(Cl)c1 | -0.24 | 9 | -4 | 103* | 1 | -13 | 60*
CC1CCCCN1C(=O)Cn1cc(/C=C2/C(=O)Nc3ccccc32)c2ccccc21 (stereo unspecified) | -1.8 | -2 | 15 | 0 | 0.8 | 12 | .
Cc1ccc2c(c1)C1CN(C)CCC1N2C(=O)Nc1ccc(Cl)cc1 (stereo unspecified) | -0.52 | 11 | -6 | 82* | 1.1 | -12 | 8
COc1ccc(NS(=O)(=O)c2cc(NC(=O)c3nc4nc(C)cc(C)n4n3)ccc2C)cc1 | . | 2 | -2 | 1 | 1 | -7 | .
c1ccn(-c2ccc(-c3ccn[nH]3)cc2)c1 | . | 7 | -1 | 86* | 1 | -15 | 5
CCCCCCCCNC(=O)c1cnsn1 | 1.3 | -1 | -2 | 0 | 1 | -3 | .
CC(C)(C)/C(O)=C/c1nc2ccccc2oc1=O | . | 10 | -7 | 88* | 1.1 | 7 | 8
Cc1ccc(/C=N/Nc2nc3ccccc3[nH]2)s1 | 0.26 | 11 | 3 | 76* | 1 | -78 | 5
O=C(Nc1nccs1)c1ccc(S(=O)(=O)c2ccccc2)cc1 | -0.5 | 7 | -3 | 1 | 1 | -12 | .
COc1ccc(C(C2C(=O)CC(C)(C)CC2=O)C2C(=O)CC(C)(C)CC2=O)cc1 | . | 3 | . | 0 | . | . | .

Bioassay records as filed in PubChem BioAssay.
